Source: ChEMBL document CHEMBL1127484, “5-Aryl-3-(alkylthio)-4H-1,2,4-triazoles as selective antagonists of strychnine-induced convulsions and potential antispastic agents” (J Med Chem, 1994)

Columns and labels:
[1] = system: Mus musculus; assay: Effective dose required for antagonist activity against maximal electroshock induced seizures in mice when administered intraperitoneally; assay type: functional; conditions: ip
How it was run: (§1)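 CD-1 male mice (18–26 g), groups of 5 or 10, housed individually, dosed ip in distilled H2O or H2O/Tween 80. Convulsant given 30 min later. Strychnine sulfate 2.7 mg/kg ip: protection = no tonic extension >15 min. MES 50 mA, 0.2 s, corneal: no tonic hind-limb extension. PTZ 60 mg/kg iv: no clonic seizures for 2 min. MPA 100 mg/kg iv: no seizures for 5 min. ED50 by quantal analysis from ≥4 doses, ≥10 mice each.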

[2] = system: Mus musculus; assay: Effective dose required for antagonist activity against 3-mercaptopropionic-acid induced seizures in mice when administered intraperitoneally; assay type: functional; conditions: ip; how it was run: as §1
[3] = Dose encompassing the 50% lethal effect was recorded when administered intraperitoneally in mice; assay type: ADME, organism-based; conditions: mouse, in vivo, ip
How it was run: (§2)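 Deaths were recorded over the 7 days after dosing. The estimated LD50 was taken as the dose range spanning 50% lethality.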

[4] = system: Mus musculus; assay: Effective dose required for antagonist activity against pentylenetetrazole-induced seizures in mice when administered intraperitoneally; assay type: functional; conditions: ip; how it was run: as §1
[5] = system: Mus musculus; assay: Effective dose required for antagonist activity against strychnine induced seizures in mice when administered intraperitoneally; assay type: functional; conditions: ip; how it was run: as §1
[6] = Dose encompassing the 50% lethal effect was recorded when administered intraperitoneally in mice; Range is 400-800; assay type: ADME, organism-based; conditions: mouse, in vivo, ip; how it was run: as §2

Compound | ED50 [1] [mg/kg] | ED50 [2] [mg/kg] | LD50 [3] [mg/kg] | ED50 [4] [mg/kg] | ED50 [5] [mg/kg] | LD50 [6] [mg/kg]
CSc1nnc(-c2cccc(F)c2)n1C | > 200 | > 200 | > 800 | > 200 | 13.8 | –
Cn1nc(-c2ccccc2)nc1S(C)(=O)=O | > 200 | > 200 | > 800 | > 200 | > 200 | –
COc1ccc(-c2nnc(SC)n2C)cc1 | > 100 | > 100 | – | > 100 | > 100 | 800
CSc1nnc(-c2ccc(Cl)cc2)n1C | > 200 | – | > 800 | > 200 | 28.1 | –
Cn1nc(-c2ccc(Cl)cc2)nc1S(C)(=O)=O | > 200 | > 200 | > 800 | > 200 | > 200 | –
CSc1nnc(-c2ccc(F)cc2)n1C | > 200 | > 200 | > 800 | > 200 | 33.4 | –
COc1ccc(-c2nnc(S(C)(=O)=O)n2C)cc1 | > 200 | > 200 | > 800 | > 200 | > 200 | –
CN1C(=O)CN=C(c2ccccc2)c2cc(Cl)ccc21 [DIAZEPAM] | 14.8 | 0.9 | – | 1.5 | 40.6 | –
CSc1nnc(-c2ccccc2Cl)n1C | > 50 | > 50 | – | > 50 | > 50 | 800
Cn1c(-c2ccccc2F)nnc1[S+](C)[O-] (stereo unspecified) | > 200 | > 200 | > 800 | 57.9 | 20 | –
Cn1nc(-c2cccc(F)c2)nc1S(C)(=O)=O | > 100 | > 100 | – | > 100 | > 100 | 800
O=C1NC(=O)C(c2ccccc2)(c2ccccc2)N1 [PHENYTOIN] | 25.9 | 89 | – | > 32 | > 200 | –
CSc1nnc(-c2ccccc2F)n1C | > 200 | – | – | 61.3 | 8.8 | 800
Cn1c(-c2cccc3ccccc23)nnc1S(C)(=O)=O | > 200 | > 200 | > 800 | > 200 | > 200 | –
Cn1nc(S(C)(=O)=O)nc1-c1ccccc1 | > 200 | > 200 | > 800 | > 200 | > 200 | –
Cn1c(-c2ccccc2)nnc1[S+](C)[O-] (stereo unspecified) | > 100 | > 100 | – | > 100 | 18.6 | 800
Cn1c(-c2cccs2)nnc1S(C)(=O)=O | > 200 | > 200 | > 800 | > 200 | > 200 | –
Cn1c(-c2ccccc2F)nnc1S(C)(=O)=O | > 100 | > 100 | > 800 | > 100 | 17.6 | –
Cn1c(-c2cccc3ccccc23)nnc1[S+](C)[O-] (stereo unspecified) | > 200 | > 200 | > 800 | > 200 | > 200 | –
Cn1nc([S+](C)[O-])nc1-c1ccccc1 (stereo unspecified) | > 200 | > 200 | > 800 | > 200 | > 200 | –
Cn1c(-c2cccc(F)c2)nnc1S(C)(=O)=O | > 200 | > 200 | > 800 | > 200 | 12.1 | –
Cc1ccc(-c2nnc(S(C)(=O)=O)n2C)cc1 | > 200 | > 200 | > 800 | > 200 | > 200 | –
CSc1n[nH]c(-c2ccc(F)cc2)n1 | > 200 | > 200 | > 800 | > 200 | > 200 | –
CSc1nnc(-c2cccc3ccccc23)n1C | > 200 | > 200 | > 800 | > 200 | > 200 | –
CSc1nc(-c2ccccc2)n(C)n1 | > 100 | > 100 | > 800 | > 100 | > 100 | –
